Data reported in ChEMBL document CHEMBL5143728, “Next-Generation Diprovocims with Potent Human and Murine TLR1/TLR2 Agonist Activity That Activate the Innate and Adaptive Immune Response” (J Med Chem, 2022).

Columns and labels:
Toll-like receptor 1/2 [1] = target: T1, Toll-like receptor 1/2 (Homo sapiens, UniProt O60603+Q15399); test: Agonist activity at TLR1/TLR2 in human THP-1 derived macrophages assessed as stimulation of TNF alpha release measured for 4 hrs by ELISA based assay; assay type: cell-based
T1 sequence (O60603 whole entry): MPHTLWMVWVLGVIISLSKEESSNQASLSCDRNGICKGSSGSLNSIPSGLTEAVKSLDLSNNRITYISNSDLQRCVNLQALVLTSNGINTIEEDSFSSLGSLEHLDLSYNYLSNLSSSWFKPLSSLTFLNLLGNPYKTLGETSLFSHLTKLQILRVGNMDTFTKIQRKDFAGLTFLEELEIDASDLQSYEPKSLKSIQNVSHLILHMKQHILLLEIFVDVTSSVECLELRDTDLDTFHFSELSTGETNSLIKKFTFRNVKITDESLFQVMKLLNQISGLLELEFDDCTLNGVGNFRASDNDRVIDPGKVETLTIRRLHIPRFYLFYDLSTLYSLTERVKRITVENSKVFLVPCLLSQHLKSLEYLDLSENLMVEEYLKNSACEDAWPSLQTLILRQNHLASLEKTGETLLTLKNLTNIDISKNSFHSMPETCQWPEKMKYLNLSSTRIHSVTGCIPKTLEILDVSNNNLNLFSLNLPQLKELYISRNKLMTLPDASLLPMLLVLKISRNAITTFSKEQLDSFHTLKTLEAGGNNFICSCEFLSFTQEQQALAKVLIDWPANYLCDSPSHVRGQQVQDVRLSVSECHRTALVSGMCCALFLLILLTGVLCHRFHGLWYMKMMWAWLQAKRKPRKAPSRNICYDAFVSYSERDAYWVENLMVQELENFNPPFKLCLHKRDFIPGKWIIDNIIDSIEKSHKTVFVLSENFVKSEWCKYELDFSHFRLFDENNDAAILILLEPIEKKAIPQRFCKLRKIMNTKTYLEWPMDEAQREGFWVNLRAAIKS
T1 sequence (Q15399 whole entry): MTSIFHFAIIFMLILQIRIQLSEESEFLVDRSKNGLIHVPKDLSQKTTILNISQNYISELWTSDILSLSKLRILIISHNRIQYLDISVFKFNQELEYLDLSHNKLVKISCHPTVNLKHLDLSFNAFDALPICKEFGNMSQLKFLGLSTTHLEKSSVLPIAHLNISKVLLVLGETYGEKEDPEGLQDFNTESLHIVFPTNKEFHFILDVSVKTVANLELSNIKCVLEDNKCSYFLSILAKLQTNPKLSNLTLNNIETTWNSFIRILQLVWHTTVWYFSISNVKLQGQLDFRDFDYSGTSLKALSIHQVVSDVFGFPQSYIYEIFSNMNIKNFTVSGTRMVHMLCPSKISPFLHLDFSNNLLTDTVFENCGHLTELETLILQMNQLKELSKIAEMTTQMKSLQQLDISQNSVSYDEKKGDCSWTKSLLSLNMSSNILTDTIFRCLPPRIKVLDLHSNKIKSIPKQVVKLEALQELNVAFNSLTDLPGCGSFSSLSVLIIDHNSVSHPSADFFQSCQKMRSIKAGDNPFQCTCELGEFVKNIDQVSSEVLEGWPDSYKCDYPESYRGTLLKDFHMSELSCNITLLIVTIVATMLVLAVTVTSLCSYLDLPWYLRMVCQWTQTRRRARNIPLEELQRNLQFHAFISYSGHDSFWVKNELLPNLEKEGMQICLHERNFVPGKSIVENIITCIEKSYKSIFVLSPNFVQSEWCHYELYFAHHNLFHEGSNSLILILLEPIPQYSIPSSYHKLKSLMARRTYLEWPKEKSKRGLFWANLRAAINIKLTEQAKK
Method in brief: (§1)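 THP-1 cells differentiated with 100 nM PMA in RPMI/10% FBS for 24 h, washed, then rested 24 h in fresh medium. Seeded at 0.5 × 10⁵ cells/well and exposed to graded compound concentrations for 4 h, with final DMSO held at 0.1%. LPS served as positive control and DMSO as negative control. Supernatant human TNF-α was read by ELISA. EC50 from duplicate means.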

Toll-like receptor 1/2 [2] = target: T1, Toll-like receptor 1/2; test: Agonist activity at TLR1/TLR2 in human THP-1 derived macrophages assessed as stimulation of TNF alpha release measured for 4 hrs by ELISA based assay relative to diprovocim-1; assay type: cell-based; parameters: Activity: concentration or dose not given beside the values; details: filed as agonist; method in brief: as §1
Toll-like receptor 1/2 [3] = target: Toll-like receptor 1/2 (Mus musculus, UniProt Q9EPQ1+Q9QUN7); test: Agonist activity at TLR1/TLR2 in wild type C57BL/6J mouse macrophages assessed as stimulation of TNF alpha release measured for 4 hrs by ELISA based assay; assay type: cell-based, Macrophage
Chain of Toll-like receptor 1/2 (Mus musculus, UniProt Q9EPQ1+Q9QUN7) (Q9QUN7 whole entry): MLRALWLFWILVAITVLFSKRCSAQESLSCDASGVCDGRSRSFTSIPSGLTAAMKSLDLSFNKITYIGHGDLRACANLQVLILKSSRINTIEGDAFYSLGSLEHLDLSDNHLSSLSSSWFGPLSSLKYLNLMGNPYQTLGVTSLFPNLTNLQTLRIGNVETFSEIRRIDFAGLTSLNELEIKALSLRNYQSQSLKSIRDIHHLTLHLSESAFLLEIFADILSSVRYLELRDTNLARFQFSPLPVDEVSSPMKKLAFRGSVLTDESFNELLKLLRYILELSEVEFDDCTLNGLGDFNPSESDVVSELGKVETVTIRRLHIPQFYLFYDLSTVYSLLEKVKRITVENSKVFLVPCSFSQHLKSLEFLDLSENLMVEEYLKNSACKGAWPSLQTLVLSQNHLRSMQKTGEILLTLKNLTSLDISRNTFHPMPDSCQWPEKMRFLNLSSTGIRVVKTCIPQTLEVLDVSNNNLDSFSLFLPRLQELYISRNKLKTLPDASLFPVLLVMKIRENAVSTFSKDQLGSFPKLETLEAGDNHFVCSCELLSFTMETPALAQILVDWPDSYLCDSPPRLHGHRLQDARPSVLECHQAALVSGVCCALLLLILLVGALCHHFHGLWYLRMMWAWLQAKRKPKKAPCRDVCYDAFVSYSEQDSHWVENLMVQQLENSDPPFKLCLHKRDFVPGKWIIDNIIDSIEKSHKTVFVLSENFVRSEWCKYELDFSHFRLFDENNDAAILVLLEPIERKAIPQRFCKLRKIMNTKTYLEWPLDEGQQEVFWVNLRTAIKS
Chain of Toll-like receptor 1/2 (Mus musculus, UniProt Q9EPQ1+Q9QUN7) (Q9EPQ1 whole entry): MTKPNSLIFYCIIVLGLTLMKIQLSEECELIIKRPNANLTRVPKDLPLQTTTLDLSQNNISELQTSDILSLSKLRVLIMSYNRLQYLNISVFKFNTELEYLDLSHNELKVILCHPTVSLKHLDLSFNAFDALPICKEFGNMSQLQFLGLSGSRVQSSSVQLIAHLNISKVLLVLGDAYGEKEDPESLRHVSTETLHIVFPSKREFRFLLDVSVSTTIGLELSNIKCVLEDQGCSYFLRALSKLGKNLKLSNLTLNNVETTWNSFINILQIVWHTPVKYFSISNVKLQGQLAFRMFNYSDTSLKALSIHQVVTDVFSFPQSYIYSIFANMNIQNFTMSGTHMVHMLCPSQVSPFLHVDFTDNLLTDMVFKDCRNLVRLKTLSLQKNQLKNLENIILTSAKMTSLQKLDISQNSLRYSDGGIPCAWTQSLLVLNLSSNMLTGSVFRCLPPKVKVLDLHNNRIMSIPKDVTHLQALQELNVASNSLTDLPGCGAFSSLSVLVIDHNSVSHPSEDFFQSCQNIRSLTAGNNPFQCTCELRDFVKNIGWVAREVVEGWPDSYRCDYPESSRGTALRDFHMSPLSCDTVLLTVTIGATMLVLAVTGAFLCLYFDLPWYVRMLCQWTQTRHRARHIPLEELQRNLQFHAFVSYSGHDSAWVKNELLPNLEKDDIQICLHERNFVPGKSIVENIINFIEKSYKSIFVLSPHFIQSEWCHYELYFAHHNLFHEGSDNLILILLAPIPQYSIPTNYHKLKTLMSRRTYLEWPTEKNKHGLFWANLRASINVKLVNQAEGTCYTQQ
Method in brief: (§2)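 Thioglycolate-elicited peritoneal macrophages from wild type C57BL/6J mice, harvested by PBS lavage 4 d after i.p. 4% thioglycolate. Cultured in DMEM/10% FBS at 37 °C, 5% CO2, seeded at 1 × 10⁵ cells/well and exposed to graded compound concentrations for 4 h, with final DMSO ≤0.5% held constant. LPS served as positive control. Supernatant mouse TNF-α was read by ELISA. EC50 from duplicate means.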

[4] = target: Toll-like receptor 1/2 (Mus musculus) (UniProt Q9QUN7+Q9EPQ1); test: Agonist activity at TLR1/TLR2 in wild type C57BL/6J mouse macrophages assessed as stimulation of TNF alpha release measured for 4 hrs by ELISA based assay relative to diprovocim-1; assay type: cell-based; parameters: Activity: concentration or dose not given beside the values; details: Macrophage, filed as agonist; method in brief: as §2

Compound	EC50 (Toll-like receptor 1/2 [1])	Emax (Toll-like receptor 1/2 [2])	EC50 (Toll-like receptor 1/2 [3])	Emax [4]	Activity (Toll-like receptor 1/2 [2])	Activity [4]
CCCCNC(=O)[C@@H]1CN(C(=O)c2ccc(C(=O)N3C[C@@H](C(=O)N[C@H]4C[C@@H]4c4ccccc4)[C@H](C(=O)N[C@H]4C[C@@H]4c4ccccc4)C3)cc2)C[C@H]1C(=O)N[C@H]1C[C@@H]1c1ccccc1	2 nM	120%	30 nM	150%	–	–
CCCCCCCCCCCCNC(=O)[C@@H]1CN(C(=O)c2ccc(C(=O)N3C[C@@H](C(=O)N[C@H]4C[C@@H]4c4ccccc4)[C@H](C(=O)N[C@H]4C[C@@H]4c4ccccc4)C3)cc2)C[C@H]1C(=O)N[C@H]1C[C@@H]1c1ccccc1	0.1 nM	110%	2.1 nM	100%	–	–
CCCCCCCCCCCCCCNC(=O)[C@@H]1CN(C(=O)c2ccc(C(=O)N3C[C@@H](C(=O)N[C@H]4C[C@@H]4c4ccccc4)[C@H](C(=O)N[C@H]4C[C@@H]4c4ccccc4)C3)cc2)C[C@H]1C(=O)N[C@H]1C[C@@H]1c1ccccc1	0.1 nM	150%	1.1 nM	100%	–	–
CCCCCCCCNC(=O)[C@@H]1CN(C(=O)c2ccc(C(=O)N3C[C@@H](C(=O)N[C@H]4C[C@@H]4c4ccccc4)[C@H](C(=O)N[C@H]4C[C@@H]4c4ccccc4)C3)cc2)C[C@H]1C(=O)N[C@H]1C[C@@H]1c1ccccc1	0.33 nM	100%	540 nM	240%	–	–
CCNC(=O)[C@@H]1CN(C(=O)c2ccc(C(=O)N3C[C@@H](C(=O)N[C@H]4C[C@@H]4c4ccccc4)[C@H](C(=O)N[C@H]4C[C@@H]4c4ccccc4)C3)cc2)C[C@H]1C(=O)N[C@H]1C[C@@H]1c1ccccc1	17 nM	90%	360 nM	130%	–	–
CCCCCCCCCCNC(=O)[C@@H]1CN(C(=O)c2ccc(C(=O)N3C[C@@H](C(=O)N[C@H]4C[C@@H]4c4ccccc4)[C@H](C(=O)N[C@H]4C[C@@H]4c4ccccc4)C3)cc2)C[C@H]1C(=O)N[C@H]1C[C@@H]1c1ccccc1	0.1 nM	100%	650 nM	260%	–	–
COC(=O)CCCCCCCCCCCNC(=O)[C@@H]1CN(C(=O)c2ccc(C(=O)N3C[C@@H](C(=O)N[C@H]4C[C@@H]4c4ccccc4)[C@H](C(=O)N[C@H]4C[C@@H]4c4ccccc4)C3)cc2)C[C@H]1C(=O)N[C@H]1C[C@@H]1c1ccccc1	0.2 nM	–	–	–	100%	100%
COC(=O)CCOCCOCCOCCNC(=O)[C@@H]1CN(C(=O)c2ccc(C(=O)N3C[C@@H](C(=O)N[C@H]4C[C@@H]4c4ccccc4)[C@H](C(=O)N[C@H]4C[C@@H]4c4ccccc4)C3)cc2)C[C@H]1C(=O)N[C@H]1C[C@@H]1c1ccccc1	–	–	> 500 nM	–	110%	–
O=C(O)[C@@H]1CN(C(=O)c2ccc(C(=O)N3C[C@@H](C(=O)N[C@H]4C[C@@H]4c4ccccc4)[C@H](C(=O)N[C@H]4C[C@@H]4c4ccccc4)C3)cc2)C[C@H]1C(=O)N[C@H]1C[C@@H]1c1ccccc1	200 nM	–	> 5000 nM	–	110%	–
CCCCCCCCCCCCCCCCNC(=O)[C@@H]1CN(C(=O)c2ccc(C(=O)N3C[C@@H](C(=O)N[C@H]4C[C@@H]4c4ccccc4)[C@H](C(=O)N[C@H]4C[C@@H]4c4ccccc4)C3)cc2)C[C@H]1C(=O)N[C@H]1C[C@@H]1c1ccccc1	0.5 nM	110%	2.6 nM	75%	–	–
COC(=O)CCCCCCCCCNC(=O)[C@@H]1CN(C(=O)c2ccc(C(=O)N3C[C@@H](C(=O)N[C@H]4C[C@@H]4c4ccccc4)[C@H](C(=O)N[C@H]4C[C@@H]4c4ccccc4)C3)cc2)C[C@H]1C(=O)N[C@H]1C[C@@H]1c1ccccc1	0.37 nM	–	17 nM	–	–	–
O=C(NCCCCCCCCCCO)[C@@H]1CN(C(=O)c2ccc(C(=O)N3C[C@@H](C(=O)N[C@H]4C[C@@H]4c4ccccc4)[C@H](C(=O)N[C@H]4C[C@@H]4c4ccccc4)C3)cc2)C[C@H]1C(=O)N[C@H]1C[C@@H]1c1ccccc1	0.5 nM	–	50 nM	–	–	–
CCCCCCNC(=O)[C@@H]1CN(C(=O)c2ccc(C(=O)N3C[C@@H](C(=O)N[C@H]4C[C@@H]4c4ccccc4)[C@H](C(=O)N[C@H]4C[C@@H]4c4ccccc4)C3)cc2)C[C@H]1C(=O)N[C@H]1C[C@@H]1c1ccccc1	0.25 nM	100%	80 nM	150%	–	–
CC(C)(C)OC(=O)CCOCCOCCOCCNC(=O)[C@@H]1CN(C(=O)c2ccc(C(=O)N3C[C@@H](C(=O)N[C@H]4C[C@@H]4c4ccccc4)[C@H](C(=O)N[C@H]4C[C@@H]4c4ccccc4)C3)cc2)C[C@H]1C(=O)N[C@H]1C[C@@H]1c1ccccc1	–	–	500 nM	–	–	–
COC(=O)CCCCCCCNC(=O)[C@@H]1CN(C(=O)c2ccc(C(=O)N3C[C@@H](C(=O)N[C@H]4C[C@@H]4c4ccccc4)[C@H](C(=O)N[C@H]4C[C@@H]4c4ccccc4)C3)cc2)C[C@H]1C(=O)N[C@H]1C[C@@H]1c1ccccc1	3.8 nM	–	240 nM	–	–	–
COC(=O)NCC(=O)OCCCCCCCCCCCCNC(=O)[C@@H]1CN(C(=O)c2ccc(C(=O)N3C[C@@H](C(=O)N[C@H]4C[C@@H]4c4ccccc4)[C@H](C(=O)N[C@H]4C[C@@H]4c4ccccc4)C3)cc2)C[C@H]1C(=O)N[C@H]1C[C@@H]1c1ccccc1	–	–	–	–	100%	120%
CSCC[C@H](NC(=O)OC(C)(C)C)C(=O)OCCCCCCCCCCCCNC(=O)[C@@H]1CN(C(=O)c2ccc(C(=O)N3C[C@@H](C(=O)N[C@H]4C[C@@H]4c4ccccc4)[C@H](C(=O)N[C@H]4C[C@@H]4c4ccccc4)C3)cc2)C[C@H]1C(=O)N[C@H]1C[C@@H]1c1ccccc1	–	–	–	–	100%	150%
O=C(CNC(=O)OCC1c2ccccc2-c2ccccc21)OCCCCCCCCCCCCNC(=O)[C@@H]1CN(C(=O)c2ccc(C(=O)N3C[C@@H](C(=O)N[C@H]4C[C@@H]4c4ccccc4)[C@H](C(=O)N[C@H]4C[C@@H]4c4ccccc4)C3)cc2)C[C@H]1C(=O)N[C@H]1C[C@@H]1c1ccccc1	–	–	–	–	100%	170%
O=C(CNC(=O)OCc1ccccc1)OCCCCCCCCCCCCNC(=O)[C@@H]1CN(C(=O)c2ccc(C(=O)N3C[C@@H](C(=O)N[C@H]4C[C@@H]4c4ccccc4)[C@H](C(=O)N[C@H]4C[C@@H]4c4ccccc4)C3)cc2)C[C@H]1C(=O)N[C@H]1C[C@@H]1c1ccccc1	–	–	–	–	100%	410%
NCCCCCCCCCCCCNC(=O)[C@@H]1CN(C(=O)c2ccc(C(=O)N3C[C@@H](C(=O)N[C@H]4C[C@@H]4c4ccccc4)[C@H](C(=O)N[C@H]4C[C@@H]4c4ccccc4)C3)cc2)C[C@H]1C(=O)N[C@H]1C[C@@H]1c1ccccc1	–	–	–	–	140%	130%
O=C(NCCCCCCCCCCCCO)[C@@H]1CN(C(=O)c2ccc(C(=O)N3C[C@@H](C(=O)N[C@H]4C[C@@H]4c4ccccc4)[C@H](C(=O)N[C@H]4C[C@@H]4c4ccccc4)C3)cc2)C[C@H]1C(=O)N[C@H]1C[C@@H]1c1ccccc1	–	–	–	–	90%	110%
O=C(NCCCCCCCCCCCCOCc1ccc([N+](=O)[O-])cc1)[C@@H]1CN(C(=O)c2ccc(C(=O)N3C[C@@H](C(=O)N[C@H]4C[C@@H]4c4ccccc4)[C@H](C(=O)N[C@H]4C[C@@H]4c4ccccc4)C3)cc2)C[C@H]1C(=O)N[C@H]1C[C@@H]1c1ccccc1	–	–	–	–	110%	230%
CC(C)(C)OC(=O)CCOCCOCCOCCNC(=O)CCCCCCCCCCCNC(=O)[C@@H]1CN(C(=O)c2ccc(C(=O)N3C[C@@H](C(=O)N[C@H]4C[C@@H]4c4ccccc4)[C@H](C(=O)N[C@H]4C[C@@H]4c4ccccc4)C3)cc2)C[C@H]1C(=O)N[C@H]1C[C@@H]1c1ccccc1	–	–	–	–	100%	140%
CC(=O)NCC(=O)OCCCCCCCCCCCCNC(=O)[C@@H]1CN(C(=O)c2ccc(C(=O)N3C[C@@H](C(=O)N[C@H]4C[C@@H]4c4ccccc4)[C@H](C(=O)N[C@H]4C[C@@H]4c4ccccc4)C3)cc2)C[C@H]1C(=O)N[C@H]1C[C@@H]1c1ccccc1	–	–	–	–	90%	180%
[N-]=[N+]=NCC(=O)OCCCCCCCCCCCCNC(=O)[C@@H]1CN(C(=O)c2ccc(C(=O)N3C[C@@H](C(=O)N[C@H]4C[C@@H]4c4ccccc4)[C@H](C(=O)N[C@H]4C[C@@H]4c4ccccc4)C3)cc2)C[C@H]1C(=O)N[C@H]1C[C@@H]1c1ccccc1	–	–	–	–	100%	120%
CN(C)CC(=O)OCCCCCCCCCCCCNC(=O)[C@@H]1CN(C(=O)c2ccc(C(=O)N3C[C@@H](C(=O)N[C@H]4C[C@@H]4c4ccccc4)[C@H](C(=O)N[C@H]4C[C@@H]4c4ccccc4)C3)cc2)C[C@H]1C(=O)N[C@H]1C[C@@H]1c1ccccc1	–	–	–	–	100%	140%
